Data on 2 compounds can be found in ChEMBL document CHEMBL4823260, “From High-Throughput Screening to Target Validation: Benzo[d]isothiazoles as Potent and Selective Agonists of Human Transient Receptor Potential Cation Channel Subfamily M Member 5 Possessing In Vivo Gastrointestinal Prokinetic Activity in Rodents” (J Med Chem, 2021).

In general, bioavailability refers to dose-corrected exposure relative to a reference, in per cent. A low value points to poor availability. A word on the half-life: it is the time needed for the level to fall by half in the phase considered. Read a low half-life as fast loss.

A short description of data set [1]: Volume of distribution at steady state in CD-1 mouse at 1 mg/kg, iv measured up to 24 hrs. Type of data set: ADME, organism-based. The following applies: in vivo, read-out: Vdss.
A short description of data set [2]: AUClast in CD-1 mouse at 1 mg/kg, iv measured up to 24 hrs. It is filed as ADME, organism-based. The arrangement: route intravenous, dose 1 mg/kg, time <=24. The following applies: in vivo.
Data set [3] in a line: Clast in CD-1 mouse at 10 mg/kg, po measured up to 24 hrs. It is filed as ADME, organism-based. The settings on record: in vivo, read-out: Clast.
Data set [4] can be described thus: Oral bioavailability in CD-1 mouse at 10 mg/kg measured up to 24 hrs. Type of data set: ADME, organism-based. The following applies: in vivo.
The nature of data set [5]: Half life in CD-1 mouse at 1 mg/kg, iv measured up to 24 hrs. Type of data set: ADME, organism-based. The settings on record: in vivo.
A short description of data set [6]: Drug concentration in C57BL6 mouse colon at 3 mg/kg, po administered as single dose measured after 6 hrs by LC-MS/MS analysis. The following applies: read-out: Ct. It is filed as ADME, organism-based. The gist of the method:
(§1)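 Single oral dose of 1, 3 or 100 mg/kg in mouse. Plasma (ng/mL) and colon and ileum (ng/g) exposure sampled at 6, 24 and 48 h, and at 72 h for the top dose; mean values reported.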

Data set [7] can be described thus: Drug concentration in C57BL6 mouse colon at 1 mg/kg, po administered as single dose measured after 24 to 48 hrs by LC-MS/MS analysis. Type of data set: ADME, organism-based. The following applies: in vivo, time 24-48 hrs. In short, it runs like this: as §1
Data set [8] concerns Mus musculus. Briefly: Gastroprokinetic activity in CD-1 mouse assessed as stimulation of gastrointestinal motility by measuring fecal number at 1 mg/kg, po measured after 6 hrs (reference value: 20.1 +/-1.4). It is filed as functional.
The test system of data set [9] is Mus musculus. The data set can be described thus: Gastroprokinetic activity in CD-1 mouse assessed as stimulation of gastrointestinal motility by measuring total fecal weight at 10 mg/kg, po measured after 6 hrs (reference value: 0.43 +/-0.05 g).
Data set [10] concerns Mus musculus. Briefly: Gastroprokinetic activity in CD-1 mouse assessed as stimulation of gastrointestinal motility by measuring total fecal weight at 100 mg/kg, po measured after 6 hrs (reference value: 0.43 +/-0.05 g).
The test system of data set [11] is Mus musculus. The data set can be described thus: Gastroprokinetic activity in CD-1 mouse assessed as stimulation of gastrointestinal motility by measuring fecal number at 1 mg/kg, po measured after 3 hrs (reference value: 9.1 +/-1.1). It is filed as functional.
The test system of data set [12] is Mus musculus. The data set can be described thus: Gastroprokinetic activity in CD-1 mouse assessed as stimulation of gastrointestinal motility by measuring total fecal weight at 1 mg/kg, po measured after 2 hrs (reference value: 0.13 +/-0.02 g). Type of data set: functional.
Data set [13] concerns Mus musculus. Briefly: Gastroprokinetic activity in CD-1 mouse assessed as stimulation of gastrointestinal motility by measuring fecal number at 100 mg/kg, po measured after 6 hrs (reference value: 20.1 +/-1.4). It is filed as functional.
Data set [14] is described as follows: Drug concentration in C57BL6 mouse colon at 100 mg/kg, po administered as single dose measured after 24 hrs by LC-MS/MS analysis. The following applies: read-out: Ct. It is filed as ADME, organism-based. The gist of the method:
as §1

Data set [15] deals with Mus musculus. Briefly: Gastroprokinetic activity in CD-1 mouse assessed as stimulation of gastrointestinal motility by measuring fecal number at 10 mg/kg, po measured after 3 hrs (reference value: 9.1 +/-1.1). Type of data set: functional.
Data set [16] in a line: Toxicity in CD-1 mouse assessed as effect on behavioral change at 1 to 100 mg/kg, po measured up to 6 hrs. It is filed as organism-based. The settings on record: in vivo, dose 1-100 mg/kg. The gist of the method:
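CD-1 mice dosed orally at 1, 10 or 100 mg/kg or with formulation vehicle (N = 12/group). General health status, locomotion and general behaviour observed at 1, 2, 3 and 6 h after treatment, alongside fecal collection in single grid-floored cages.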

Data set [17] concerns Mus musculus. Briefly: Gastroprokinetic activity in CD-1 mouse assessed as stimulation of gastrointestinal motility by measuring total fecal weight at 1 mg/kg, po measured after 6 hrs (reference value: 0.43 +/-0.05 g). It is filed as functional.
The nature of data set [18]: Drug concentration in C57BL6 mouse colon at 100 mg/kg, po administered as single dose measured after 48 hrs by LC-MS/MS analysis. Type of data set: ADME, organism-based. The settings on record: read-out: Ct. The gist of the method: as §1
Data set [19] deals with Mus musculus. The data set can be described thus: Gastroprokinetic activity in CD-1 mouse assessed as stimulation of gastrointestinal motility by measuring total fecal weight at 10 mg/kg, po measured after 1 hrs (reference value: 0.08 +/-0.02 g). It is filed as functional.
Data set [20] in a line: Drug concentration in C57BL6 mouse colon at 100 mg/kg, po administered as single dose measured after 6 hrs by LC-MS/MS analysis. The following applies: read-out: Ct. It is filed as ADME, organism-based. The gist of the method:
as §1

A short description of data set [21]: Drug concentration in C57BL6 mouse colon at 1 mg/kg, po administered as single dose measured after 6 hrs by LC-MS/MS analysis. It is filed as ADME, organism-based. The following applies: read-out: Ct. In short, it runs like this: as §1
A short description of data set [22]: Drug concentration in C57BL6 mouse ileum at 1 mg/kg, po administered as single dose measured after 6 to 48 hrs by LC-MS/MS analysis. Type of data set: ADME, organism-based. The settings on record: in vivo, time 6-48 hrs. The gist of the method: as §1
Data set [23] deals with Mus musculus. Briefly: Gastroprokinetic activity in CD-1 mouse assessed as stimulation of gastrointestinal motility by measuring fecal number at 10 mg/kg, po measured after 2 hrs (reference value: 5.3 +/-0.7). It is filed as functional.
Data set [24] is described as follows: Drug concentration in C57BL6 mouse colon at 3 mg/kg, po administered as single dose measured after 24 to 48 hrs by LC-MS/MS analysis. Type of data set: ADME, organism-based. The settings on record: in vivo, time 24-48 hrs. The gist of the method:
as §1

Data set [25] can be described thus: Drug concentration in C57BL6 mouse ileum at 100 mg/kg, po administered as single dose measured after 24 hrs by LC-MS/MS analysis. Type of data set: ADME, organism-based. The following applies: read-out: Ct. In short, it runs like this: as §1
Data set [26] in a line: Drug concentration in C57BL6 mouse ileum at 100 mg/kg, po administered as single dose measured after 48 to 72 hrs by LC-MS/MS analysis. It is filed as ADME, organism-based. The following applies: in vivo, time 48-72 hrs. The gist of the method: as §1
Data set [27] concerns Mus musculus. Briefly: Gastroprokinetic activity in CD-1 mouse assessed as stimulation of gastrointestinal motility by measuring fecal number at 1 mg/kg, po measured after 1 hrs (reference value: 3 +/-0.8). It is filed as functional.
Data set [28] is described as follows: Drug concentration in C57BL6 mouse colon at 100 mg/kg, po administered as single dose measured after 72 hrs by LC-MS/MS analysis. Type of data set: ADME, organism-based. The gist of the method:
as §1

The subject of data set [29] is Mus musculus. Briefly: Gastroprokinetic activity in CD-1 mouse assessed as stimulation of gastrointestinal motility by measuring total fecal weight at 100 mg/kg, po measured after 3 hrs (reference value: 0.21 +/-0.03 g). Type of data set: functional.
Data set [30] in a line: Drug concentration in C57BL6 mouse ileum at 3 mg/kg, po administered as single dose measured after 6 to 48 hrs by LC-MS/MS analysis. Type of data set: ADME, organism-based. The following applies: in vivo, time 6-48 hrs. In short, it runs like this: as §1
A short description of data set [31]: Effect on locomotor activity in CD-1 mouse at 1 to 100 mg/kg, po measured up to 6 hrs. Type of data set: organism-based. The settings on record: in vivo, dose 1-100 mg/kg.
The nature of data set [32]: Drug concentration in C57BL6 mouse ileum at 100 mg/kg, po administered as single dose measured after 6 hrs by LC-MS/MS analysis. It is filed as ADME, organism-based. The settings on record: read-out: Ct. In short, it runs like this: as §1
Data set [33] deals with Mus musculus. The data set can be described thus: Gastroprokinetic activity in CD-1 mouse assessed as stimulation of gastrointestinal motility by measuring total fecal weight at 1 mg/kg, po measured after 1 hrs (reference value: 0.08 +/-0.02 g). It is filed as functional.
Data set [34] relates to Mus musculus. Briefly: Gastroprokinetic activity in CD-1 mouse assessed as stimulation of gastrointestinal motility by measuring total fecal weight at 1 mg/kg, po measured after 3 hrs (reference value: 0.21 +/-0.03 g). It is filed as functional.

Take `Clc1cnc(CNc2ccc3cnsc3c2)s1`: in [1], the Vd amounted to 1.12 L/kg. In [2], this compound showed an AUClast of 541 ng·h/mL. Besides, in data set [3], the concentration at 24 h turned out to be 2.76 ng/mL. This compound gave a bioavailability in [4] of 1.54%. In addition, the half-life in data set [5] was 48.6 min.

Consider `Clc1cnc(CNc2cc3sncc3cc2Cl)s1`, for which the concentration at 6 h was 143 ng/g in [6], 2620 ng/g in data set [20], 63.8 ng/g in data set [21] and 7380 ng/g in data set [32]. Besides, the Ct in data set [7], in data set [22], in data set [24], in [26] and in [30] was below 20 ng/mL in each case. Further, the Activity with Mus musculus [8] was determined as 24.3; with Mus musculus [9], 0.39 g; in the data set on Mus musculus [10], 0.49 g; with Mus musculus [11], 11.8; in the data set with Mus musculus [12] it was 0.15 g; with Mus musculus [13], 16.3. The Activity in the data set on Mus musculus [15] is reported as 10.3; in data set [16], “Non-Toxic”; with Mus musculus [17] it was 0.45 g; with Mus musculus [19], 0.08 g; with Mus musculus [23] it was 7.3; with Mus musculus [27] it was 4.3. The Activity in the data set on Mus musculus [29] is reported as 0.41 g; in [31] it was “Non-Toxic”; in the data set with Mus musculus [33] it was 0.09 g; in the data set with Mus musculus [34], 0.23 g. The results for the concentration at 24 h in data set [14] and in data set [25] were 164 ng/g and 202 ng/g, respectively. Besides, the concentration at 48 h in data set [18] was 58 ng/g. Moreover, the concentration at 72 h in [28] was below 20 ng/mL.
